In PMC2857698 (Biochemistry, 2010):

What was measured:
EH domain of EHD1 = experiment: ITC of NPF peptides binding to EHD1 EH; design: species or system mouse; conditions: for Ka / TΔS / ΔG / ΔH / ΔS: 25 mM MOPS pH 7.0, 1 mM CaCl2
How it was run: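 Mouse EHD1 EH domain (V437–E534) expressed as a GST fusion, purified on glutathione resin and thrombin-cleaved on beads. Protein and peptides were dialysed at 4°C against 25 mM MOPS pH 7.0, 1 mM CaCl2, with KCl varied where applicable. ITC was run at 20°C unless stated (5–25°C), with 50–200 μM protein in the cell and peptide titrant 10-fold higher. Single-site fit gave Ka, n and ΔH; ΔG = −RTlnKa, and TΔS came from ΔG = ΔH − TΔS.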

Eps15 EH2 = experiment: ITC of Rsn5-NPF1 with Eps15 EH2; assay type: binding; conditions: protein concentration in the ITC cell increased to 0.5 mM

In the case of Ac-GPSLNPFDEED-NH2 [Rsn5-NPF1], the “fold higher affinity than Rfp2-NPF2” value (EH domain of EHD1; ITC, EHD1 EH) is reported as 100 fold, the Ka (EH domain of EHD1; ITC, 5.0 °C) is reported as 2.03e+06 M⁻¹ and the TΔS (EH domain of EHD1; ITC, 5.0 °C) is reported as -3.992 kJ/mol. It also gave a ΔG (EH domain of EHD1; ITC, 5.0 °C) of -33.56 kJ/mol, a ΔH (EH domain of EHD1; ITC, 5.0 °C) of -37.6 kJ/mol and a ΔS (EH domain of EHD1; ITC, 5.0 °C) of −3.43 cal mol^−1 K^−1. It also gave a Ka (EH domain of EHD1; ITC, 10.0 °C) of 1.71e+06 M⁻¹, a TΔS (EH domain of EHD1; ITC, 10.0 °C) of -6.72 kJ/mol and a ΔG (EH domain of EHD1; ITC, 10.0 °C) of -33.76 kJ/mol. The ΔH (EH domain of EHD1; ITC, 10.0 °C) was -40.52 kJ/mol, the ΔS (EH domain of EHD1; ITC, 10.0 °C) was −5.67 cal mol^−1 K^−1 and the Ka (EH domain of EHD1; ITC, 15.0 °C) was 1.1e+06 M⁻¹. The TΔS (EH domain of EHD1; ITC, 15.0 °C) was -10.32 kJ/mol, the ΔG (EH domain of EHD1; ITC, 15.0 °C) was -33.3 kJ/mol and the ΔH (EH domain of EHD1; ITC, 15.0 °C) was -43.681 kJ/mol. For the same substance, the ΔS (EH domain of EHD1; ITC, 15.0 °C) was −8.56 cal mol^−1 K^−1, the Ka (EH domain of EHD1; ITC, 20.0 °C) was 814000 M⁻¹ and the TΔS (EH domain of EHD1; ITC, 20.0 °C) was -14.23 kJ/mol. It also gave a ΔG (EH domain of EHD1; ITC, 20.0 °C) of -33.14 kJ/mol, a ΔH (EH domain of EHD1; ITC, 20.0 °C) of -47.405 kJ/mol and a ΔS (EH domain of EHD1; ITC, 20.0 °C) of −11.6 cal mol^−1 K^−1. It also gave a Ka (EH domain of EHD1; ITC, 20 °C, KCl 25.0 mM) of 302000 M⁻¹, a TΔS (EH domain of EHD1; ITC, 20 °C, KCl 25.0 mM) of -12.88 kJ/mol and a ΔH (EH domain of EHD1; ITC, 20 °C, KCl 25.0 mM) of -43.597 kJ/mol. The ΔS (EH domain of EHD1; ITC, 20 °C, KCl 25.0 mM) was −10.5 cal mol^−1 K^−1, the Ka (EH domain of EHD1; ITC, 20 °C, KCl 50.0 mM) was 168000 M⁻¹ and the TΔS (EH domain of EHD1; ITC, 20 °C, KCl 50.0 mM) was -14.23 kJ/mol. It also gave a ΔG (EH domain of EHD1; ITC, 20 °C, KCl 50.0 mM) of -29.3 kJ/mol, a ΔH (EH domain of EHD1; ITC, 20 °C, KCl 50.0 mM) of -43.597 kJ/mol and a ΔS (EH domain of EHD1; ITC, 20 °C, KCl 50.0 mM) of −11.6 cal mol^−1 K^−1. It also gave a Ka (EH domain of EHD1; ITC, 20 °C, KCl 75.0 mM) of 115000 M⁻¹, a TΔS (EH domain of EHD1; ITC, 20 °C, KCl 75.0 mM) of -14.84 kJ/mol and a ΔG (EH domain of EHD1; ITC, 20 °C, KCl 75.0 mM) of -28.38 kJ/mol. The ΔH (EH domain of EHD1; ITC, 20 °C, KCl 75.0 mM) was -43.263 kJ/mol, the ΔS (EH domain of EHD1; ITC, 20 °C, KCl 75.0 mM) was −12.1 cal mol^−1 K^−1 and the Ka (EH domain of EHD1; ITC, 20 °C, KCl 100.0 mM) was 86500 M⁻¹. For the same substance, the TΔS (EH domain of EHD1; ITC, 20 °C, KCl 100.0 mM) was -17.79 kJ/mol, the ΔG (EH domain of EHD1; ITC, 20 °C, KCl 100.0 mM) was -27.68 kJ/mol and the ΔH (EH domain of EHD1; ITC, 20 °C, KCl 100.0 mM) was -45.522 kJ/mol. The ΔS (EH domain of EHD1; ITC, 20 °C, KCl 100.0 mM) was −14.5 cal mol^−1 K^−1, the Ka (EH domain of EHD1; ITC, 20 °C, KCl 125.0 mM) was 65000 M⁻¹ and the TΔS (EH domain of EHD1; ITC, 20 °C, KCl 125.0 mM) was -16.93 kJ/mol. For the same substance, the ΔG (EH domain of EHD1; ITC, 20 °C, KCl 125.0 mM) was -26.99 kJ/mol, the ΔH (EH domain of EHD1; ITC, 20 °C, KCl 125.0 mM) was -43.932 kJ/mol and the ΔS (EH domain of EHD1; ITC, 20 °C, KCl 125.0 mM) was −13.8 cal mol^−1 K^−1. It also gave a Ka (EH domain of EHD1; ITC, 20 °C, KCl 150.0 mM) of 53000 M⁻¹, a TΔS (EH domain of EHD1; ITC, 20 °C, KCl 150.0 mM) of -17.42 kJ/mol and a ΔG (EH domain of EHD1; ITC, 20 °C, KCl 150.0 mM) of -26.49 kJ/mol. It also gave a ΔH (EH domain of EHD1; ITC, 20 °C, KCl 150.0 mM) of -43.932 kJ/mol, a ΔS (EH domain of EHD1; ITC, 20 °C, KCl 150.0 mM) of −14.2 cal mol^−1 K^−1 and a Ka (EH domain of EHD1; ITC, 20 °C, KCl 300.0 mM) of 24800 M⁻¹. The TΔS (EH domain of EHD1; ITC, 20 °C, KCl 300.0 mM) was -18.28 kJ/mol, the ΔG (EH domain of EHD1; ITC, 20 °C, KCl 300.0 mM) was -24.64 kJ/mol and the ΔH (EH domain of EHD1; ITC, 20 °C, KCl 300.0 mM) was -42.928 kJ/mol. It also gave a ΔS (EH domain of EHD1; ITC, 20 °C, KCl 300.0 mM) of −14.9 cal mol^−1 K^−1, a Ka (EH domain of EHD1; ITC, 20 °C, KCl 450.0 mM) of 17800 M⁻¹ and a TΔS (EH domain of EHD1; ITC, 20 °C, KCl 450.0 mM) of -19.75 kJ/mol. The ΔG (EH domain of EHD1; ITC, 20 °C, KCl 450.0 mM) was -23.83 kJ/mol, the ΔH (EH domain of EHD1; ITC, 20 °C, KCl 450.0 mM) was -43.639 kJ/mol and the ΔS (EH domain of EHD1; ITC, 20 °C, KCl 450.0 mM) was −16.1 cal mol^−1 K^−1. It also gave a Ka (EH domain of EHD1; ITC, 25.0 °C) of 606000 M⁻¹, a TΔS (EH domain of EHD1; ITC, 25.0 °C) of -16.97 kJ/mol and a ΔG (EH domain of EHD1; ITC, 25.0 °C) of -32.97 kJ/mol. The ΔH (EH domain of EHD1; ITC, 25.0 °C) was -49.957 kJ/mol, the ΔS (EH domain of EHD1; ITC, 25.0 °C) was −13.6 cal mol^−1 K^−1 and the “non-electrostatic ΔG” value (EH domain of EHD1; from (Ka)ne, 20°C) was -21.76 kJ/mol. The “ΔCp (change in heat capacity upon binding)” value (EH domain of EHD1; from response of ΔH to temperature, 5 to 25°, ITC) was −150 cal mol^−1 K^−1 and the “interaction detected by ITC” value (Eps15 EH2) was “unable to detect any interaction”.
